This passage reports MIC and Activity results from ChEMBL document CHEMBL1287641, “Synthesis, characterization and anti-microbial studies of some novel 2,4-disubstituted thiazoles” (2010).

Assay [1] relates to Staphylococcus aureus. Kind of assay: Antibacterial activity against Staphylococcus aureus after 16 hrs by serial dilution method. Format: functional. Put shortly:
(§1)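 Broth tube serial dilution MIC. Test compounds were stocked at 1 mg/mL in DMF and twofold diluted in trypticase soya broth across six tubes. Each organism was grown 6 h at 37 °C, adjusted to […] (10⁸ cfu/mL) and diluted to 10⁵ cfu/mL; 1 mL was added per tube. Tubes were incubated 16 h at 37 °C. MIC was read as the concentration giving no visible growth. Inoculum and broth controls were included.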

The test system of assay [2] is Bacillus subtilis. The assay can be described thus: Antibacterial activity against Bacillus subtilis after 16 hrs by serial dilution method. Format: functional. Put shortly:
as §1

Assay [3] concerns Pseudomonas aeruginosa. Kind of assay: Antibacterial activity against Pseudomonas aeruginosa after 16 hrs by serial dilution method. Type of assay: functional. Put shortly: as §1
The subject of assay [4] is Escherichia coli. Kind of assay: Antibacterial activity against Escherichia coli after 16 hrs by serial dilution method. Format: functional. Put shortly: as §1
Assay [5] has as its system Escherichia coli. The assay can be described thus: Antibacterial activity against Escherichia coli at 1.6125 to 50 ug/ml after 16 hrs by serial dilution method. Type of assay: functional, organism-based. Put shortly: as §1
The subject of assay [6] is Staphylococcus aureus. Kind of assay: Antibacterial activity against Staphylococcus aureus at 1.6125 to 50 ug/ml after 16 hrs by serial dilution method. Format: functional, organism-based. Put shortly: as §1
The test system of assay [7] is Pseudomonas aeruginosa. The assay can be described thus: Antibacterial activity against Pseudomonas aeruginosa at 1.6125 to 50 ug/ml after 16 hrs by serial dilution method. Format: functional, organism-based. Put shortly: as §1
Assay [8] concerns Bacillus subtilis. Kind of assay: Antibacterial activity against Bacillus subtilis at 1.6125 to 50 ug/ml after 16 hrs by serial dilution method. Type of assay: functional, organism-based. Put shortly:
as §1

Each structure is given as a SMILES string. Values after ≈ are worked out from the molar mass of the structure shown. Active and inactive are the calls of the source. The rule behind the calls is not given here.

On to `CO/N=C(\C(=O)N[C@@H]1C(=O)N2C(C(=O)O)=C(CSc3nc(=O)c(O)nn3C)CS[C@H]12)c1csc(N)n1` [CEFTRIAXONE], for which the minimum inhibitory concentration (MIC) turned out to be 3.12 µg/mL (≈ 5.63 µM) against Staphylococcus aureus [1], 1.61 µg/mL (≈ 2.91 µM) with Bacillus subtilis [2], 1.61 µg/mL (≈ 2.91 µM) against Pseudomonas aeruginosa [3] and 1.61 µg/mL (≈ 2.91 µM) in the assay with Escherichia coli [4].

For `Clc1ccc(-c2csc(N/N=C/c3c[nH]nc3-c3ccc(-c4ccccc4)cc3)n2)c(Cl)c1`, the result in the assay with Escherichia coli [5], with Staphylococcus aureus [6], in the assay on Pseudomonas aeruginosa [7] and in the assay on Bacillus subtilis [8] was inactive.

Take `O=c1oc2ccc(Br)cc2cc1-c1csc(N/N=C/c2c[nH]nc2-c2ccc(-c3ccccc3)cc2)n1`: the outcome with Escherichia coli [5], in the assay with Staphylococcus aureus [6], in the assay with Pseudomonas aeruginosa [7] and in the assay with Bacillus subtilis [8] was inactive.

For `Clc1ccc(-c2csc(N/N=C/c3c[nH]nc3-c3cc(Cl)sc3Cl)n2)c(Cl)c1`, the MIC with Staphylococcus aureus [1] is 3.12 µg/mL (≈ 6.39 µM); in the assay on Bacillus subtilis [2], 1.61 µg/mL (≈ 3.3 µM); in the assay on Pseudomonas aeruginosa [3], 1.61 µg/mL (≈ 3.3 µM); in the assay with Escherichia coli [4], 1.61 µg/mL (≈ 3.3 µM).

With `O=c1oc2ccccc2cc1-c1csc(N/N=C/c2c[nH]nc2-c2cc(Cl)sc2Cl)n1`, the MIC against Staphylococcus aureus [1] came to 1.61 µg/mL (≈ 3.3 µM); in the assay on Bacillus subtilis [2], 1.61 µg/mL (≈ 3.3 µM); in the assay on Pseudomonas aeruginosa [3] it was 1.61 µg/mL (≈ 3.3 µM); against Escherichia coli [4], 3.12 µg/mL (≈ 6.4 µM).

For `O=c1oc2ccccc2cc1-c1csc(N/N=C/c2c[nH]nc2-c2ccc(Cl)cc2Cl)n1`, the minimum inhibitory concentration (MIC) was 3.12 µg/mL (≈ 6.48 µM) against Staphylococcus aureus [1], 1.61 µg/mL (≈ 3.34 µM) in the assay with Bacillus subtilis [2], 1.61 µg/mL (≈ 3.34 µM) in the assay on Pseudomonas aeruginosa [3] and 1.61 µg/mL (≈ 3.34 µM) in the assay on Escherichia coli [4].

Take `O=c1oc2ccc(Br)cc2cc1-c1csc(N/N=C/c2c[nH]nc2-c2ccc(Cl)cc2Cl)n1`: the minimum inhibitory concentration (MIC) with Staphylococcus aureus [1] is 3.12 µg/mL (≈ 5.57 µM); with Bacillus subtilis [2], 3.12 µg/mL (≈ 5.57 µM); against Pseudomonas aeruginosa [3] it was 1.61 µg/mL (≈ 2.87 µM); with Escherichia coli [4], 1.61 µg/mL (≈ 2.87 µM).

For the compound `CSc1ccc(-c2n[nH]cc2/C=N/Nc2nc(-c3cc4cc(Br)ccc4oc3=O)cs2)cc1`, the outcome with Escherichia coli [5], in the assay on Staphylococcus aureus [6], in the assay with Pseudomonas aeruginosa [7] and with Bacillus subtilis [8] was inactive.

In the case of `O=c1oc2ccccc2cc1-c1csc(N/N=C/c2c[nH]nc2-c2ccc(-c3ccccc3)cc2)n1`, the outcome with Escherichia coli [5], in the assay with Staphylococcus aureus [6], in the assay with Pseudomonas aeruginosa [7] and in the assay with Bacillus subtilis [8] was inactive.

Take `CSc1ccc(-c2n[nH]cc2/C=N/Nc2nc(-c3ccc(Cl)cc3Cl)cs2)cc1`: the MIC in the assay on Bacillus subtilis [2], in the assay with Pseudomonas aeruginosa [3] and in the assay on Escherichia coli [4] was 50 µg/mL (≈ 109 µM) each time. For the same compound, the result in the assay with Staphylococcus aureus [6] was inactive.

Take `Clc1ccc(-c2csc(N/N=C/c3c[nH]nc3-c3ccc(Cl)cc3Cl)n2)c(Cl)c1`: the MIC against Staphylococcus aureus [1] was found to be 3.12 µg/mL (≈ 6.47 µM); in the assay on Escherichia coli [4], 50 µg/mL (≈ 103 µM). Further, the result in the assay with Pseudomonas aeruginosa [7] and in the assay on Bacillus subtilis [8] was inactive.

`CSc1ccc(-c2n[nH]cc2/C=N/Nc2nc(-c3cc4ccccc4oc3=O)cs2)cc1`: the result in the assay with Escherichia coli [5], in the assay on Staphylococcus aureus [6], in the assay with Pseudomonas aeruginosa [7] and in the assay with Bacillus subtilis [8] was inactive.

As to `O=c1oc2ccc(Br)cc2cc1-c1csc(N/N=C/c2c[nH]nc2-c2cc(Cl)sc2Cl)n1`, the minimal inhibitory concentration (MIC) in the assay on Staphylococcus aureus [1], with Bacillus subtilis [2], against Pseudomonas aeruginosa [3] and against Escherichia coli [4] was 1.61 µg/mL (≈ 2.84 µM) throughout.
